Laboratory results: ChEMBL document CHEMBL1143237, “Sulfonamide-1,2,4-triazole derivatives as antifungal and antibacterial agents: synthesis, biological evaluation, lipophilicity, and conformational studies” (Bioorg Med Chem, 2008)
Converted amounts (≈) assume the structure as drawn.

How the values were obtained:
[1] = Partition coefficient, log P of the compound; format: physicochemical; settings: octanol/water
How it was run: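 Calculated, not measured: AlogP, IAlogP, ClogP, Cosmo logP, mlogP, Kowwin and XlogP were computed and averaged.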

Enterobacter cloacae = test: Antibacterial activity against Enterobacter cloacae after 24 hrs by microdilution test; format: functional
How it was run: (§1)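 Broth microdilution in LB medium in 96-well plates. Inoculum 1.0 × 10⁴ CFU per well, from a suspension set to 1.0 × 10⁵ CFU/ml in sterile saline. Compounds at […] µg/ml. Incubation 24 h at 28 °C. MIC is the lowest concentration with no visible growth under a binocular microscope. MBC by subculturing 2 µl into fresh broth for a further 72 h. OD540 read against blank. DMSO negative control.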

Salmonella enteritidis = test: Antibacterial activity against Salmonella enteritidis ATCC 13076 after 24 hrs by microdilution test; format: functional, Salmonella enterica subsp. enterica serovar Enteritidis; settings: Salmonella enterica, ATCC 13076, 24 h; how it was run: as §1
Salmonella typhimurium = test: Antibacterial activity against Salmonella Typhimurium ATCC 13311 after 24 hrs by microdilution test; format: functional, Salmonella enterica subsp. enterica serovar Typhimurium; settings: Salmonella enterica, ATCC 13311, 24 h; how it was run: as §1
[2] = test system: Staphylococcus epidermidis; test: Antibacterial activity against Staphylococcus epidermidis ATCC 12228 after 24 hrs by microdilution test; format: functional; settings: ATCC 12228, 24 h; how it was run: as §1
Micrococcus luteus = test: Antibacterial activity against Micrococcus flavus ATCC 10240 after 24 hrs by microdilution test; format: functional; settings: ATCC 10240, 24 h; how it was run: as §1
Escherichia coli = test: Antibacterial activity against Escherichia coli ATCC 35210 after 24 hrs by microdilution test; format: functional; settings: ATCC 35210, 24 h; how it was run: as §1
Aspergillus flavus = test: Antifungal activity against Aspergillus flavus ATCC 9643 after 72 hrs by microdilution test; format: functional; settings: ATCC 9643, 72 h
How it was run: (§2)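 Modified microdilution in malt broth. Spores were washed from malt agar with sterile 0.85% saline containing 0.1% Tween 80 and adjusted to about 1.0 × 10⁵ per well. Compounds were dissolved in DMSO and tested at […] µg/ml. Incubation 72 h at 28 °C. MIC is the lowest concentration with no visible growth under a binocular microscope. MFC by 2 µl subculture and a further 72 h at 28 °C.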

Trichoderma viride = test: Antifungal activity against Trichoderma viride IAM 5061 after 72 hrs by microdilution test; format: functional; how it was run: as §2
Talaromyces funiculosus = test: Antifungal activity against Penicillium funiculosum ATCC 36839 after 72 hrs by microdilution test; format: functional; settings: ATCC 36839, 72 h; how it was run: as §2
Aspergillus versicolor = test: Antifungal activity against Aspergillus versicolor ATCC 11730 after 72 hrs by microdilution test; format: functional; settings: ATCC 11730, 72 h; how it was run: as §2
Aspergillus ochraceus = test: Antifungal activity against Aspergillus ochraceus ATCC 12066 after 72 hrs by microdilution test; format: functional; settings: ATCC 12066, 72 h; how it was run: as §2
Aspergillus niger = test: Antifungal activity against Aspergillus niger ATCC 6275 after 72 hrs by microdilution test; format: functional; settings: ATCC 6275, 72 h; how it was run: as §2
Bacillus cereus = test: Antibacterial activity against Bacillus cereus ATCC 10907 after 24 hrs by microdilution test; settings: ATCC 10907, 24 h

Structure (SMILES): COc1cc(Cc2n[nH]c(=S)n2-c2ccccc2)c(S(=O)(=O)N2CCCC2)cc1OC
- logP [1]: 2.13
- MBC (Enterobacter cloacae): 100 µg/mL (≈ 217 µM)
- MIC (Enterobacter cloacae): 100 µg/mL (≈ 217 µM)
- MBC (Salmonella enteritidis): 150 µg/mL (≈ 326 µM)
- MIC (Salmonella enteritidis): 150 µg/mL (≈ 326 µM)
- MBC (Salmonella typhimurium): 150 µg/mL (≈ 326 µM)
- MIC (Salmonella typhimurium): 150 µg/mL (≈ 326 µM)
- MBC [2]: 150 µg/mL (≈ 326 µM)
- MIC [2]: 150 µg/mL (≈ 326 µM)
- MBC (Micrococcus luteus): 150 µg/mL (≈ 326 µM)
- MIC (Micrococcus luteus): 150 µg/mL (≈ 326 µM)
- MBC (Escherichia coli): 150 µg/mL (≈ 326 µM)
- MIC (Escherichia coli): 150 µg/mL (≈ 326 µM)
- MFC (Aspergillus flavus): 150 µg/mL (≈ 326 µM)
- MIC (Aspergillus flavus): 100 µg/mL (≈ 217 µM)
- MFC (Trichoderma viride): 150 µg/mL (≈ 326 µM)
- MIC (Trichoderma viride): 150 µg/mL (≈ 326 µM)
- MFC (Talaromyces funiculosus): 150 µg/mL (≈ 326 µM)
- MIC (Talaromyces funiculosus): 100 µg/mL (≈ 217 µM)
- MFC (Aspergillus versicolor): 150 µg/mL (≈ 326 µM)
- MIC (Aspergillus versicolor): 100 µg/mL (≈ 217 µM)
- MFC (Aspergillus ochraceus): 150 µg/mL (≈ 326 µM)
- MIC (Aspergillus ochraceus): 100 µg/mL (≈ 217 µM)
- MFC (Aspergillus niger): 150 µg/mL (≈ 326 µM)
- MIC (Aspergillus niger): 150 µg/mL (≈ 326 µM)
- MBC (Bacillus cereus): 150 µg/mL (≈ 326 µM)
- MIC (Bacillus cereus): 150 µg/mL (≈ 326 µM)

Structure (SMILES): COc1cc(Cc2n[nH]c(=S)n2-c2ccccc2)c(S(=O)(=O)N2CCOCC2)cc1OC
- logP [1]: 1.57
- MBC (Enterobacter cloacae): 100 µg/mL (≈ 210 µM)
- MIC (Enterobacter cloacae): 100 µg/mL (≈ 210 µM)
- MBC (Salmonella enteritidis): 150 µg/mL (≈ 315 µM)
- MIC (Salmonella enteritidis): 150 µg/mL (≈ 315 µM)
- MBC (Salmonella typhimurium): 150 µg/mL (≈ 315 µM)
- MIC (Salmonella typhimurium): 150 µg/mL (≈ 315 µM)
- MBC [2]: 150 µg/mL (≈ 315 µM)
- MIC [2]: 150 µg/mL (≈ 315 µM)
- MBC (Micrococcus luteus): 150 µg/mL (≈ 315 µM)
- MIC (Micrococcus luteus): 150 µg/mL (≈ 315 µM)
- MBC (Escherichia coli): 150 µg/mL (≈ 315 µM)
- MIC (Escherichia coli): 100 µg/mL (≈ 210 µM)
- MFC (Aspergillus flavus): 150 µg/mL (≈ 315 µM)
- MIC (Aspergillus flavus): 100 µg/mL (≈ 210 µM)
- MFC (Trichoderma viride): 150 µg/mL (≈ 315 µM)
- MIC (Trichoderma viride): 100 µg/mL (≈ 210 µM)
- MFC (Talaromyces funiculosus): 150 µg/mL (≈ 315 µM)
- MIC (Talaromyces funiculosus): 100 µg/mL (≈ 210 µM)
- MFC (Aspergillus versicolor): 150 µg/mL (≈ 315 µM)
- MIC (Aspergillus versicolor): 100 µg/mL (≈ 210 µM)
- MFC (Aspergillus ochraceus): 150 µg/mL (≈ 315 µM)
- MIC (Aspergillus ochraceus): 100 µg/mL (≈ 210 µM)
- MFC (Aspergillus niger): 150 µg/mL (≈ 315 µM)
- MIC (Aspergillus niger): 150 µg/mL (≈ 315 µM)
- MBC (Bacillus cereus): 150 µg/mL (≈ 315 µM)
- MIC (Bacillus cereus): 150 µg/mL (≈ 315 µM)

Structure (SMILES): COc1cc(Cc2n[nH]c(=S)n2-c2ccc(Cl)cc2)c(S(=O)(=O)N2CCCC2)cc1OC
- logP [1]: 2.11
- MBC (Enterobacter cloacae): 100 µg/mL (≈ 202 µM)
- MIC (Enterobacter cloacae): 100 µg/mL (≈ 202 µM)
- MBC (Salmonella enteritidis): 150 µg/mL (≈ 303 µM)
- MIC (Salmonella enteritidis): 150 µg/mL (≈ 303 µM)
- MBC (Salmonella typhimurium): 150 µg/mL (≈ 303 µM)
- MIC (Salmonella typhimurium): 150 µg/mL (≈ 303 µM)
- MBC [2]: 150 µg/mL (≈ 303 µM)
- MIC [2]: 150 µg/mL (≈ 303 µM)
- MBC (Micrococcus luteus): 150 µg/mL (≈ 303 µM)
- MIC (Micrococcus luteus): 150 µg/mL (≈ 303 µM)
- MBC (Escherichia coli): 150 µg/mL (≈ 303 µM)
- MIC (Escherichia coli): 150 µg/mL (≈ 303 µM)
- MFC (Aspergillus flavus): 150 µg/mL (≈ 303 µM)
- MIC (Aspergillus flavus): 100 µg/mL (≈ 202 µM)
- MFC (Trichoderma viride): 150 µg/mL (≈ 303 µM)
- MIC (Trichoderma viride): 150 µg/mL (≈ 303 µM)
- MFC (Talaromyces funiculosus): 150 µg/mL (≈ 303 µM)
- MIC (Talaromyces funiculosus): 100 µg/mL (≈ 202 µM)
- MFC (Aspergillus versicolor): 150 µg/mL (≈ 303 µM)
- MIC (Aspergillus versicolor): 100 µg/mL (≈ 202 µM)
- MFC (Aspergillus ochraceus): 150 µg/mL (≈ 303 µM)
- MIC (Aspergillus ochraceus): 100 µg/mL (≈ 202 µM)
- MFC (Aspergillus niger): 150 µg/mL (≈ 303 µM)
- MIC (Aspergillus niger): 150 µg/mL (≈ 303 µM)
- MBC (Bacillus cereus): 150 µg/mL (≈ 303 µM)
- MIC (Bacillus cereus): 150 µg/mL (≈ 303 µM)

Structure (SMILES): c1ccc(-c2ccc(C(c3ccccc3)n3ccnc3)cc2)cc1 (stereo unspecified) [BIFONAZOLE]
- MFC (Aspergillus flavus): 200 µg/mL (≈ 644 µM)
- MIC (Aspergillus flavus): 150 µg/mL (≈ 483 µM)
- MFC (Trichoderma viride): 250 µg/mL (≈ 805 µM)
- MIC (Trichoderma viride): 200 µg/mL (≈ 644 µM)
- MFC (Talaromyces funiculosus): 250 µg/mL (≈ 805 µM)
- MIC (Talaromyces funiculosus): 200 µg/mL (≈ 644 µM)
- MFC (Aspergillus versicolor): 200 µg/mL (≈ 644 µM)
- MIC (Aspergillus versicolor): 150 µg/mL (≈ 483 µM)
- MFC (Aspergillus ochraceus): 200 µg/mL (≈ 644 µM)
- MIC (Aspergillus ochraceus): 150 µg/mL (≈ 483 µM)
- MFC (Aspergillus niger): 250 µg/mL (≈ 805 µM)
- MIC (Aspergillus niger): 200 µg/mL (≈ 644 µM)

Structure (SMILES): O=C(N[C@H](CO)[C@H](O)c1ccc([N+](=O)[O-])cc1)C(Cl)Cl [CHLORAMPHENICOL]
- MBC (Enterobacter cloacae): 200 µg/mL (≈ 619 µM)
- MIC (Enterobacter cloacae): 150 µg/mL (≈ 464 µM)
- MBC (Salmonella enteritidis): 200 µg/mL (≈ 619 µM)
- MIC (Salmonella enteritidis): 150 µg/mL (≈ 464 µM)
- MBC (Salmonella typhimurium): 200 µg/mL (≈ 619 µM)
- MIC (Salmonella typhimurium): 150 µg/mL (≈ 464 µM)
- MBC [2]: 100 µg/mL (≈ 309 µM)
- MIC [2]: 100 µg/mL (≈ 309 µM)
- MBC (Micrococcus luteus): 200 µg/mL (≈ 619 µM)
- MIC (Micrococcus luteus): 150 µg/mL (≈ 464 µM)
- MBC (Escherichia coli): 250 µg/mL (≈ 774 µM)
- MIC (Escherichia coli): 250 µg/mL (≈ 774 µM)
- MBC (Bacillus cereus): 200 µg/mL (≈ 619 µM)
- MIC (Bacillus cereus): 150 µg/mL (≈ 464 µM)

Structure (SMILES): CN[C@@H]1[C@H](O[C@H]2[C@H](O[C@H]3[C@H](O)[C@@H](O)[C@H](N=C(N)N)[C@@H](O)[C@@H]3N=C(N)N)O[C@@H](C)[C@]2(O)C=O)O[C@@H](CO)[C@H](O)[C@H]1O [STREPTOMYCIN]
- MBC (Enterobacter cloacae): 100 µg/mL (≈ 172 µM)
- MIC (Enterobacter cloacae): 50 µg/mL (≈ 86 µM)
- MBC (Salmonella enteritidis): 100 µg/mL (≈ 172 µM)
- MIC (Salmonella enteritidis): 50 µg/mL (≈ 86 µM)
- MBC (Salmonella typhimurium): 100 µg/mL (≈ 172 µM)
- MIC (Salmonella typhimurium): 50 µg/mL (≈ 86 µM)
- MBC [2]: 100 µg/mL (≈ 172 µM)
- MIC [2]: 150 µg/mL (≈ 258 µM)
- MBC (Micrococcus luteus): 150 µg/mL (≈ 258 µM)
- MIC (Micrococcus luteus): 100 µg/mL (≈ 172 µM)
- MBC (Escherichia coli): 150 µg/mL (≈ 258 µM)
- MIC (Escherichia coli): 100 µg/mL (≈ 172 µM)
- MBC (Bacillus cereus): 150 µg/mL (≈ 258 µM)
- MIC (Bacillus cereus): 100 µg/mL (≈ 172 µM)
